Active and inactive are the calls of the source. No cut-off for these calls is given here.
How the values were obtained:
[1] = test system: Mus musculus; assay: In vivo inhibition of BRD4 expression in BALB/c mouse xenografted with human MCF7 cells at 100 mg/kg, ig administered once a day for 24 days by Western blot analysis; format: functional, organism-based
Summary of the method: (§1)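 Tumor tissues excised from MCF-7 or MDA-MB-231 xenograft mice were lysed and analysed by western blot for BRD4, c-Myc, LC3 and cleaved caspase-3.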

[2] = test system: Mus musculus; assay: In vivo inhibition of c-Myc expression in BALB/c mouse xenografted with human MDA-MB-231 cells at 100 mg/kg, ig administered once a day for 27 days by Western blot analysis; format: functional, organism-based; summary of the method: as §1
[3] = test system: MDA-MB-231; assay: Induction of autophagy in GFP-LC3 fused human MDA-MB-231 cells assessed as increase in LC3 puncta at 3 uM by fluorescence microscopy; format: functional, cell-based
Summary of the method: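 MCF-7 or MDA-MB-231 cells transfected with eGFP-LC3 plasmid, then treated with 1.5 or 3 µM respectively for 24 h. LC3 puncta viewed by fluorescence microscopy.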

[4] = test system: MDA-MB-231; assay: Inhibition of BRD4 protein expression in human MDA-MB-231 cells at 3 uM measured up to 36 hrs by Western blot analysis; format: functional, cell-based
Summary of the method: (§2)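 MCF-7 (1.5 μM) or MDA-MB-231 (3 μM) cells treated for indicated times. Adherent and floating cells lysed in RIPA with 1 mM PMSF. Equal protein run on 10-15% SDS-PAGE, blotted to PVDF, blocked in milk or BSA, HRP/ECL detection. β-actin loading control.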

[5] = target: T1, Bromodomain-containing protein 4 (Homo sapiens, UniProt O60885); assay: Inhibition of BRD4 in human MCF7 cells assessed as downregulation of c-Myc expression at 1.5 uM measured up to 36 hrs by Western blot analysis; format: cell-based; summary of the method: as §2
[6] = target: T1, Bromodomain-containing protein 4; assay: Inhibition of BRD4 in human MDA-MB-231 cells assessed as increase in ULK1 phosphorylation at ser317 at 3 uM up to 36 hrs by Western blot analysis; format: cell-based; summary of the method: as §2
[7] = test system: MCF7; assay: Induction of autophagy in human MCF7 cells assessed as LC3 lipidation at 1.5 uM in presence of ATG5 siRNA by Western blot analysis; format: functional, cell-based
[8] = target: T2, Serine/threonine-protein kinase ULK1 (Homo sapiens) (UniProt O75385); assay: Inhibition of recombinant human ULK1 (1 to 649 residues) expressed in baculovirus infected Sf9 cells at 1 to 10^6 nM using MBP as substrate after 60 mins in presence of ATP by ADO-Glo assay
T2 sequence (whole entry): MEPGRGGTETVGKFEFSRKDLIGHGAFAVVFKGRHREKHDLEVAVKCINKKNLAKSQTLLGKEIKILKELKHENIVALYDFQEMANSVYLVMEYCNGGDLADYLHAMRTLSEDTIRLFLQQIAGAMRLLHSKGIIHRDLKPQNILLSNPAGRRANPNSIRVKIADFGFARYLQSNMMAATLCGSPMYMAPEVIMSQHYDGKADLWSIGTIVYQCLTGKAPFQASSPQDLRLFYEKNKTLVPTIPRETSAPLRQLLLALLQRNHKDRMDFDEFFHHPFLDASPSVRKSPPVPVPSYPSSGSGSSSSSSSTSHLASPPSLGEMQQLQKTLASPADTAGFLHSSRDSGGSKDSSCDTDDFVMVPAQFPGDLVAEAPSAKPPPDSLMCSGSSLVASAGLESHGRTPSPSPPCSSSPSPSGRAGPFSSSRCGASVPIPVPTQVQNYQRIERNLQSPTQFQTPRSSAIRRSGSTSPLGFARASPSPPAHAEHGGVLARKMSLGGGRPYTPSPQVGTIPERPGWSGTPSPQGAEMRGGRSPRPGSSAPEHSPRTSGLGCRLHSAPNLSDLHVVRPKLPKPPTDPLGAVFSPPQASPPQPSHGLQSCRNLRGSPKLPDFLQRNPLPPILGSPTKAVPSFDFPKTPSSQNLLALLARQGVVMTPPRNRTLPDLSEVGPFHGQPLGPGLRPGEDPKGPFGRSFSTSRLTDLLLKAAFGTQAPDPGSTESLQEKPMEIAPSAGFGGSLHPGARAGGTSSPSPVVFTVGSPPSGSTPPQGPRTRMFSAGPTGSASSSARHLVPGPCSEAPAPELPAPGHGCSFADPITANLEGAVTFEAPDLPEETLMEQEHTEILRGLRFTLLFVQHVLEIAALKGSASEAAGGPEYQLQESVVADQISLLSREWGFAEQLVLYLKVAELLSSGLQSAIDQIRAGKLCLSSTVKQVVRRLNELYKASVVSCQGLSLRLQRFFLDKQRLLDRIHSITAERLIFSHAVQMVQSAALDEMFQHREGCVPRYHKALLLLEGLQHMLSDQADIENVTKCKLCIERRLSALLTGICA

[9] = test system: MCF7; assay: Antitumor activity against CM-Dil-labeled human MCF7 cells implanted in transgenic zebrafish embryos assessed as tumor growth inhibition at 12.5 to 50 uM dosed via sterile dechlorinated tap water and measured on fifth day after implantation by fluorescence assay; format: functional, organism-based
[10] = organism: Homo sapiens; assay: Effect on p53 interaction with AMPK in human MDA-MB-231 cells at 3 uM by co-immunoprecipitation assay; format: cell-based
Summary of the method: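 Cells left untreated or treated, then lysed in RIPA (40 mM Tris-HCl pH 7.5, 150 mM NaCl, 0.5% NP-40, protease inhibitors, 5% glycerol, 10 mM NaF). Lysates incubated overnight at 4°C with BRD4 or p53 antibodies plus protein A/G beads, washed 3 times, resolved on 10% SDS-PAGE. Blots probed for p53 and AMPKα; inputs checked for BRD4, p53 and AMPKα.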

[11] = test system: MDA-MB-231; assay: Induction of autophagy in human MDA-MB-231 cells assessed as reduction in cell viability at 3 uM administered at 1 hr post […] addition by MTT assay; format: functional, cell-based
Summary of the method: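 MDA-MB-231 cells seeded at 5×10^4 cells/ml and grown 24 h. 3-MA (1 mM) added 1 h before 3 μM test agent. MTT (5 mg/ml) for 4 h, formazan dissolved in DMSO, absorbance read at 570 nm.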

[12] = test system: Mus musculus; assay: Induction of cleavage of caspase-3 in BALB/c mouse xenografted with human MDA-MB-231 cells at 100 mg/kg, ig administered once a day for 27 days by Western blot analysis; format: functional, organism-based
Summary of the method: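 Female BALB/c nude mice (6-8 weeks) given 5×10^6 MCF-7 or MDA-MB-231 cells subcutaneously. At 100 mm3 tumours, dosed intragastrically once daily (25, 50, 100 mg/kg, or vehicle) for 24 or 27 days. Excised tumours lysed and probed by western blot for caspase-3 cleavage.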

[13] = target: AMP-activated protein kinase, AMPK (Homo sapiens) (UniProt P54646+O43741+P54619+Q9UGJ0+Q9Y478+Q13131+Q9UGI9); assay: Inhibition of AMPK (unknown origin) at 1 to 10^6 nM using MBP as substrate after 60 mins in presence of ATP by ADO-Glo assay

inhibition [5]: Active
inhibition [6]: Active
inhibition [8]: inactive
inhibition [13]: inactive
SMILES: Cc1cc(-c2nc3sc4c(c3c(=O)[nH]2)CCN(C)C4)cc(C)c1O
Activity [1]: Active
Activity [2]: Active
Activity [3]: Active
inhibition [4]: Active
Activity [7]: inactive
TGI [9]: Active
Activity [10]: inactive
Activity [11]: inactive
Activity [12]: Active

From ChEMBL document CHEMBL4028911, “Discovery of a Small-Molecule Bromodomain-Containing Protein 4 (BRD4) Inhibitor That Induces AMP-Activated Protein Kinase-Modulated Autophagy-Associated Cell Death in Breast Cancer” (J Med Chem, 2017)
